For series [1], the system named is Staphylococcus aureus. Description: Antibacterial activity against methicillin-resistant Staphylococcus aureus ATCC BAA-44 after overnight incubation by broth microdilution assay in presence of 4 ug/ml amoxicillin and 2 ug/ml clavulanic acid. It is filed as functional. The method, boiled down:
(§1)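 Resensitization screen: compound from a 5 mg/mL DMSO stock, 2-fold serially diluted in MHB from 32 μg/mL final. Antibiotic was held at its CLSI-susceptible level: amoxicillin/clavulanic acid 4/2 μg/mL, cefazolin 8 μg/mL, meropenem 4 μg/mL. Final MRSA inoculum OD600 0.001, overnight at 37 °C with shaking. MRC was the concentration giving no visible overnight growth.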

Series [2] has as its system Staphylococcus aureus. Description: Antibacterial activity against methicillin-resistant Staphylococcus aureus ATCC BAA-44 after overnight incubation by broth microdilution assay in presence of 8 ug/ml cefazolin. It is filed as functional. Summed up:
as §1
On the technique in general: Broth dilution looks for growth in wells or tubes with falling amounts of substance.

A short description of series [3]: Cytotoxicity against human HeLa cells after 24 hrs by CellTiter-Glo assay. It is filed as cell-based. Summed up:
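HeLa cells seeded at 20 000 cells/well in DMEM with 10% FCS and 1% penicillin/streptomycin, grown 16 h at 37 °C, 5% CO2. Medium renewed, then compound added in DMSO to final 0.5–32 μg/mL, triplicate series. After 24 h at 37 °C, plates equilibrated to room temperature and viability read by CellTiter-Glo luminescence.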
For orientation: In ATP-based viability assays light output follows the ATP content of the culture.

Series [4] has as its system Staphylococcus aureus. In words: Antibacterial activity against methicillin-resistant Staphylococcus aureus ATCC 33592 after overnight incubation by broth microdilution assay in presence of 4 ug/ml meropenem. It counts as functional. The method, boiled down: as §1
For series [5], the system named is Staphylococcus aureus. Description: Antibacterial activity against methicillin-resistant Staphylococcus aureus ATCC 33592 after 18 hrs by checkerboard test in presence of meropenem. It is filed as functional. The method, boiled down:
(§2)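 Checkerboard synergy test in MHB, plates in duplicate. Compound was 2-fold diluted across the rows (8 to 0.016 μg/mL). […] Final inoculum OD600 0.001, 37 °C with shaking, 18 h. FICI was taken as FICA + FICB, each the MIC in combination over the MIC alone.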

Series [6] is described as follows: Ratio of hemolytic activity in human RBC to antibacterial activity against methicillin-resistant Staphylococcus aureus ATCC 33592 in presence of 4 ug/ml meropenem.
The subject of series [7] is Staphylococcus aureus. Description: Antibacterial activity against methicillin-resistant Staphylococcus aureus ATCC BAA-44 after 18 hrs by checkerboard test in presence of amoxicillin/clavulanic acid. It counts as functional. The method, boiled down:
as §2

The nature of series [8]: Ratio of hemolytic activity in human RBC to antibacterial activity against methicillin-resistant Staphylococcus aureus ATCC BAA-44 in presence of 8 ug/ml cefazolin.
A short description of series [9]: Hemolytic activity in human RBC at 64 ug/ml after 1 hr relative to control. It counts as ADME, cell-based, Erythrocyte. The note with it: red blood cells, read-out: Activity. Summed up:
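Freshly drawn heparinized human blood centrifuged; RBCs washed three times in D-PBS and diluted to 1% of original pellet volume. Compound in DMSO added to final 64, 16 and 4 μg/mL. Incubated at 37 °C for 1 h with shaking, then centrifuged; supernatant hemoglobin read at 415 nm. Percent hemolysis taken against 1% Triton X-100 (100%) with DMSO as negative control. Triplicate; run within 3 h of the draw.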

Series [10] in a line: Ratio of hemolytic activity in human RBC to antibacterial activity against methicillin-resistant Staphylococcus aureus ATCC BAA-44 in presence of 4 ug/ml amoxicillin and 2 ug/ml clavulanic acid.
In series [11] the test system is Staphylococcus aureus. Description: Antibacterial activity against methicillin-sensitive Staphylococcus aureus ATCC 25923 after 18 hrs by broth microdilution assay. It is filed as functional. The settings on record: ATCC 25923, 18 h. The method, boiled down:
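CLSI broth microdilution in Mueller–Hinton broth. Day culture (OD600 0.15–0.4) diluted to OD600 0.002, then 2-fold on addition to wells, giving a final inoculum of OD600 0.001.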

The subject of series [12] is Staphylococcus aureus. In words: Antibacterial activity against methicillin-resistant Staphylococcus aureus ATCC BAA-44 after 18 hrs by broth microdilution assay. It counts as functional. The settings on record: ATCC BAA-44, 18 h. The method, boiled down: (§3)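 Day culture (OD600 0.15–0.4) diluted to OD600 0.002, then 2-fold on plating for a final inoculum of OD600 0.001. Plates were incubated at 37 °C with shaking for 18 h before reading growth.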

The test system of series [13] is Staphylococcus aureus. Description: Antibacterial activity against methicillin-resistant Staphylococcus aureus ATCC 33592 after 18 hrs by broth microdilution assay. It counts as functional. The settings on record: ATCC 33592, 18 h. Summed up: as §3
In series [14] the test system is Staphylococcus aureus. Description: Antibacterial activity against methicillin-resistant Staphylococcus aureus ATCC BAA-44 after 18 hrs by checkerboard test in presence of cefazolin. It is filed as functional. Summed up:
as §2

The values that follow come from ChEMBL document CHEMBL3259770, “Structure-activity relationship studies of the tricyclic indoline resistance-modifying agent” (J Med Chem, 2014).

Structures are written as SMILES. Values after ≈ are worked out from the molar mass of the structure shown.

What is called GI50 is the concentration giving 50% growth inhibition. The low end stands for greater sensitivity of the cells, the high end for lower sensitivity of the cells. As to `C=C1CCC[C@@H]2Nc3c(F)cc(Br)cc3[C@]12CCNS(=O)(=O)c1ccc(C(F)(F)F)cc1`, the MRC with Staphylococcus aureus [1], in the series with Staphylococcus aureus [2] and with Staphylococcus aureus [4] was 4 µg/mL throughout. The compound further had a GI50 at 24 h in series [3] of 8.7 µg/mL (≈ 16.3 µM).
On to `C=C1CCC[C@@H]2Nc3ccc(Br)cc3[C@]12CCNS(=O)(=O)c1ccc(Br)cc1`, for which the results for the MRC with Staphylococcus aureus [1], in the series on Staphylococcus aureus [2] and with Staphylococcus aureus [4] were 4 µg/mL, 4 µg/mL and 8 µg/mL, respectively. For the same compound, in series [3], the GI50 at 24 h came to 40 µg/mL (≈ 76 µM).
As to `C=C1CCC[C@@H]2Nc3c(Cl)cc(Cl)cc3[C@]12CCNS(=O)(=O)c1ccc(Cl)cc1`, the MRC in the series on Staphylococcus aureus [1], with Staphylococcus aureus [2] and with Staphylococcus aureus [4] was 4 µg/mL in each case. In series [3], the 50% growth inhibitory concentration (GI50) at 24 h was determined as 13.6 µg/mL (≈ 28.8 µM).
Consider `C=C1CCC[C@@H]2Nc3c(F)cc(Br)cc3[C@]12CCNS(=O)(=O)c1ccc(NC(C)=O)cc1`, for which the MRC with Staphylococcus aureus [1] turned out to be 32 µg/mL; in the series with Staphylococcus aureus [2] it was 32 µg/mL; with Staphylococcus aureus [4] it was 16 µg/mL. The compound also displayed a GI50 at 24 h in series [3] of 32 µg/mL (≈ 61.3 µM).
As a reminder, the MIC is the lowest concentration that inhibits growth of the organism. A lower MIC goes with inhibition by little substance. For the compound `C=C1CCC[C@@H]2Nc3c(F)cc(Br)cc3[C@]12CCNS(=O)(=O)c1ccc(Br)cc1`, the MRC with Staphylococcus aureus [1], in the series with Staphylococcus aureus [2] and with Staphylococcus aureus [4] was 1 µg/mL each time. Also, the “fractional inhibitory concentration index (FICI)” value with Staphylococcus aureus [5] stood at 0.0315; with Staphylococcus aureus [7] it was 0.0315; in the series on Staphylococcus aureus [14], 0.0156. Besides, the Ratio in [6], in [8] and in [10] was 64 in each case. Moreover, the hemolysis at 1 h, 64 ug/ml in [9] is less than 2%. Besides, the MIC in the series on Staphylococcus aureus [11], in the series with Staphylococcus aureus [12] and with Staphylococcus aureus [13] was greater than 64 µg/mL in each case. The GI50 at 24 h in [3] was 22 µg/mL (≈ 40.4 µM).
For `C=C1CCC[C@@H]2Nc3ccc(Br)cc3[C@]12CCNS(=O)(=O)c1ccc(Cl)c(Cl)c1`, the results for the MRC in the series with Staphylococcus aureus [1], in the series with Staphylococcus aureus [2] and with Staphylococcus aureus [4] were 4 µg/mL, 2 µg/mL and 4 µg/mL, respectively. Further, halving of growth in series [3] (GI50 at 24 h) required 12.8 µg/mL (≈ 24.8 µM).
Take `C=C1CCC[C@@H]2Nc3c(F)cc(Br)cc3[C@]12CCNS(=O)(=O)c1ccc(Cl)cc1`: the values for the MRC in the series on Staphylococcus aureus [1], in the series with Staphylococcus aureus [2] and in the series on Staphylococcus aureus [4] were 2 µg/mL, 4 µg/mL and 4 µg/mL, respectively. In [3], this compound had a GI50 at 24 h of 18.1 µg/mL (≈ 36.2 µM).
As for `C=C1CCC[C@@H]2Nc3ccc(Br)cc3[C@]12CCNS(=O)(=O)c1ccc(I)cc1`, the results for the MRC in the series with Staphylococcus aureus [1], with Staphylococcus aureus [2] and with Staphylococcus aureus [4] were 4 µg/mL, 4 µg/mL and 32 µg/mL, respectively. The compound also had a GI50 at 24 h in [3] of 33 µg/mL (≈ 57.6 µM).
As to `C=C1CCC[C@@H]2Nc3c(F)cc(Br)cc3[C@]12CCN`, the MRC in the series on Staphylococcus aureus [1] is greater than 32 µg/mL; in the series on Staphylococcus aureus [2], 32 µg/mL; with Staphylococcus aureus [4], 16 µg/mL. The same compound returned a GI50 at 24 h in series [3] of 16.2 µg/mL (≈ 49.8 µM).
In the case of `C=C1CCC[C@@H]2Nc3c(F)cc(Br)cc3[C@]12CCNS(=O)(=O)c1ccc(C#N)cc1`, the values for the MRC in the series on Staphylococcus aureus [1], in the series on Staphylococcus aureus [2] and in the series with Staphylococcus aureus [4] were 8 µg/mL, 4 µg/mL and 4 µg/mL, respectively. The compound also had a GI50 at 24 h in series [3] of 17 µg/mL (≈ 34.7 µM).
As to `C=C1CCC[C@@H]2Nc3c(F)cc(Br)cc3[C@]12CCNS(=O)(=O)c1ccc(OC)cc1`, the MRC was determined as 8 µg/mL in the series with Staphylococcus aureus [1], 4 µg/mL in the series on Staphylococcus aureus [2] and 8 µg/mL in the series with Staphylococcus aureus [4]. It took 49 µg/mL (≈ 98.9 µM) to inhibit growth in series [3] by half (GI50 at 24 h).
`C=C1CCC[C@@H]2Nc3ccc(Cl)cc3[C@]12CCNS(=O)(=O)c1ccc(Cl)cc1`: the values for the MRC with Staphylococcus aureus [1], in the series on Staphylococcus aureus [2] and with Staphylococcus aureus [4] were 8 µg/mL, 4 µg/mL and 8 µg/mL, respectively. In addition, the GI50 at 24 h in series [3] amounted to 35 µg/mL (≈ 80 µM).
With `C=C1CCC[C@@H]2Nc3c(F)cc(Br)cc3[C@]12CCNS(=O)(=O)c1ccc(C)cc1`, the MRC with Staphylococcus aureus [1], in the series with Staphylococcus aureus [2] and with Staphylococcus aureus [4] was 4 µg/mL each time. For the same compound, the GI50 at 24 h in series [3] stood at 22 µg/mL (≈ 45.9 µM).
`C=C1CCC[C@@H]2Nc3ccc(Br)cc3[C@]12CCNS(=O)(=O)c1ccc(Cl)cc1`: the MRC with Staphylococcus aureus [1], in the series on Staphylococcus aureus [2] and with Staphylococcus aureus [4] was 4 µg/mL throughout. The compound further returned a 50% growth inhibitory concentration (GI50) at 24 h in series [3] of 17.1 µg/mL (≈ 35.5 µM).
In the case of `C=C1CCC[C@@H]2Nc3c(F)cc(Br)cc3[C@]12CCNS(=O)(=O)c1ccc(I)cc1`, the values for the MRC in the series on Staphylococcus aureus [1], in the series on Staphylococcus aureus [2] and with Staphylococcus aureus [4] were 4 µg/mL, 2 µg/mL and 4 µg/mL, respectively. Also, it took 19.6 µg/mL (≈ 33.1 µM) to inhibit growth in [3] by half (GI50 at 24 h).
